The nature of assay [1]: S. cerevisiae growth inhibition in permissive medium (OD615), pilot counter-assay for S. cerevisiae lifespan shortening project, permissive growth control (AID 705). The following applies: OD615, 24 h, at 10 µM, stronger effect = higher value. Summed up: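 assay system = Saccharomyces cerevisiae strain carrying genetically modified DeaD replicative-lifespan system | technique = absorbance (optical density) at 615 nm | buffer or medium = permissive raffinose/galactose medium | timing = cells pre-grown 4 h, then 24 h compound exposure, 30 °C humidified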

Assay [2] in a line: S. cerevisiae growth inhibition in restrictive medium, OD615, pilot screen, restrictive growth control, yeast lifespan reduction project (AID 706;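 active = growth inhibition above a set limit, 3 SD over mean compound inhibition, in both replicates, cut at about 43% in these data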;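 note: modified DeaD lifespan yeast strain shifted to restrictive glucose medium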). The following applies: OD615, 48 h, at 10 µM, stronger effect = higher value. The method in brief:
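System: modified S. cerevisiae. Buffer or medium: CSMM-D glucose medium. Incubation: 4 h pre-growth plus 48 h compound exposure, 30 °C. Detection: absorbance (optical density) measured at 615 nm.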

Assay [3] in a line: doxorubicin toxicity protection in MRP-1 cells – H69AR cells, CellTiter-Glo, duplicate, MRP-1 activator project, pilot screen (AID 807;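 active = viability increase at or above a cutoff of the median across tested compounds plus 3 SD, cut at about 8.5% in these data, passing the limit was not always enough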;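 note: compound pretreatment 18-22 h then 72 h combined with doxorubicin; 0% = doxorubicin alone and 100% = vehicle without doxorubicin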). The following applies: H69AR viability with doxorubicin, CellTiter-Glo luminescence; at 10 µM; stronger effect = higher value. On the technique in general: Cellular ATP, detected with luciferase, serves as a proxy for viable cell number.
Assay [4] is described as follows: viability of HCT116 without oncogenic beta-catenin – human colon tumor cells, pilot screen (AID 823;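 active = cell viability at or below a set limit in both duplicate runs, the limit being the all-compound median minus 4 SD, cut at about 23% in these data, passing the limit was not always enough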;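 note: 0% = wells killed by 20 µM Hyamine and 100% = untreated DMSO cell wells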). The conditions noted are these: HCT116 beta-catenin knockout viability, CellTiter-Glo, 60 h; at 10 µM; stronger effect = lower value.
Assay [5] can be described thus: viability of PTEN-null HCT116 cells – cell-based, HCT116 clonal line, CellTiter-Glo, pilot screen (AID 824;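 active = viability at or below 27.92% in each of two runs, the all-compound median minus 4 SD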;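 note: 0% = 20 µM Hyamine control and 100% = vehicle cell control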). The conditions noted are these: HCT116 PTEN-deleted viability, 60 h, at 10 µM, stronger effect = lower value.
Assay [6] is described as follows: RAM pathway blockade in budding yeast – dse1pr::URA3 reporter, 5-FOA selection, pilot screen (AID 869;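 active = inhibition over a set limit, the all-compound mean plus 3 SD, in both replicate runs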;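 note: 0% = DMSO wells with no growth and 100% = 10 µM 1-NA-PP1 with full growth; RAM network block rescues cells from 5-FOA so hits raise OD615 growth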). The following applies: S. cerevisiae dse1pr::URA3 5-FOA growth, OD615, 2 d; at 10 µM; stronger effect = higher value; strain carries analog-sensitive mutant Cbk1 kinase.
Assay [7] in a line: RAM signaling pathway blockade in yeast – S. cerevisiae, Pdr1DBD-CYC8 efflux-inhibited sensitized strain, primary screen (AID 1298;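 active = RAM network inhibition above 8.4% in each of two replicates, 3 SD over the compound average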;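 note: 0% = DMSO untreated cells without growth and 100% = 10 µM 1-NA-PP1 full growth; higher means more yeast growth rescued from 5-FOA killing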). The following applies: S. cerevisiae cbk1-as DSE1-URA3 strain, 5-FOA growth OD615, 2 d; at 50 µM; stronger effect = higher value.

The source of these data is PubChem BioAssay.

Each structure is given as a SMILES string. Unmarked numbers belong to inactive results. Results filed as inconclusive are left out. Active and inactive are the calls of the source.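 Rule for the calls, unless noted: active = growth inhibition above 25% in both replicates, a cutoff set 3 SD above the mean; inconclusive = above 25% in only one replicate; inactive = the rest.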

Consider `Cc1ccc(-n2c3c(cc(C(=O)NCc4ccco4)c2=O)C(=O)CC(C)(C)C3)cc1`, for which the figures for the growth inhibition in assay [1] and in assay [2] were -5.76% and -4.77%, respectively. Also, the viability increase in assay [3] is -5.37%. The viability (commonly a read-out of living cells in per cent, often relative to untreated cells) is 83% in assay [4] and 85.6% in assay [5]. Besides, the inhibition (as a rule, the change of the read-out against control, counted positive when it falls) in assay [6] was -0.235%. Moreover, the RAM network inhibition in assay [7] is 3.42%.
With `O=C(CCNS(=O)(=O)c1cccc2nsnc12)NCCC1=CCCCC1`, the growth inhibition in assay [1] is -8.97%; in assay [2] it was -9.04%. Also, in assay [3], the viability increase was -2.88%. Further, the viability in assay [4] is 90.6%; in assay [5], 94.8%. In assay [6], the inhibition is 2.49%. Further, in assay [7], the RAM network inhibition is 6.94%.
On to `CCOC(=O)C1=C(C)Nc2nc(SCc3cccnc3)nn2C1c1ccc(OC)cc1` (stereo unspecified), for which the figures for the growth inhibition in assay [1] and in assay [2] were -6.41% and 2.46%, respectively. The viability increase in assay [3] was -2.64%. Besides, the results for the viability in assay [4] and in assay [5] were 98.7% and 89%, respectively. For the same compound, in assay [6], the inhibition is 0.58%. In assay [7], the RAM network inhibition was 4.49%.
With `CC(C)OC(=O)c1nnc(Cc2ccc(Cl)cc2)o1`, the growth inhibition in assay [1] is -6.46%; in assay [2], 9.87%. In addition, in assay [3], the viability increase was 0.7%. Further, the viability in assay [4] and in assay [5] was 102% in each case. In addition, in assay [6], the inhibition is -0.06%. The RAM network inhibition in assay [7] is 1.93%.
Take `COc1ccccc1C(=O)n1nc(-c2cccnc2)nc1N`: the growth inhibition was -10.2% in assay [1] and -5.6% in assay [2]. Also, the viability increase in assay [3] is -0.72%. Moreover, the viability is 106% in assay [4] and 105% in assay [5]. Further, the inhibition in assay [6] was 2.24%. In addition, in assay [7], the RAM network inhibition is 0.59%.
As for `Cc1ccc(CN2CCNC(=O)C2CC(=O)O)o1` (stereo unspecified), the growth inhibition in assay [1] is -8.29%; in assay [2], 2.8%. The viability increase in assay [3] is -0.83%. The values for the viability in assay [4] and in assay [5] were 105% and 104%, respectively. Also, in assay [6], the inhibition was 1.5%. Moreover, the RAM network inhibition in assay [7] is 2.4%.
Take `Cc1ccc(C2c3c(oc4ccc(C)cc4c3=O)C(=O)N2CCCN2CCOCC2)cc1` (stereo unspecified): the figures for the growth inhibition in assay [1] and in assay [2] were -8.48% and -3.63%, respectively. The viability increase in assay [3] was -5.72%. Besides, the viability in assay [4] was 77.3%; in assay [5] it was 84.1%. The inhibition in assay [6] was 0.99%. Also, the RAM network inhibition in assay [7] is -1.21%.
In the case of `CC(Sc1ccc2nnc(-c3ccc(F)cc3)n2n1)C(=O)O` (stereo unspecified), the values for the growth inhibition in assay [1] and in assay [2] were 8.21% and 52.5% (active), respectively. Also, the viability increase in assay [3] was -1.09%. For the same compound, the viability in assay [4] was 100%; in assay [5], 94.2%. For the same compound, in assay [6], the inhibition is 1.28%. Besides, in assay [7], the RAM network inhibition is 1.27%.
As for `CCN(CC)C(=O)c1cc2sc3ccccc3c2s1`, the figures for the growth inhibition in assay [1] and in assay [2] were -11.5% and -2.27%, respectively. Moreover, the viability increase in assay [3] was 0.41%. In addition, the viability in assay [4] is 88.1%; in assay [5] it was 95%. Further, in assay [6], the inhibition was -0.05%. Besides, the RAM network inhibition in assay [7] is 3.43%.
For the compound `O=C(Nc1nnc(-c2cccs2)o1)c1ccco1`, the growth inhibition in assay [1] was -0.7%; in assay [2], -3.64%. Also, in assay [3], the viability increase is -4.39%. The viability in assay [4] is 93.8%; in assay [5], 89.8%. The inhibition in assay [6] is 0.34%. For the same compound, in assay [7], the RAM network inhibition was -2.19%.
On to `Cc1ccc(C(=O)N2CCN(C3CCCCC3)CC2)s1`, for which the results for the growth inhibition in assay [1] and in assay [2] were -3.88% and -0.76%, respectively. In addition, the viability increase in assay [3] was -1.15%. The viability in assay [4] was 102%; in assay [5], 97.7%. The inhibition in assay [6] is 1.48%. Also, the RAM network inhibition in assay [7] was 1.05%.
Regarding `COc1cccc(C2CC(c3cccc(OC)c3)n3nc(N)nc3N2)c1` (stereo unspecified), the growth inhibition was -4.01% in assay [1] and 3.82% in assay [2]. Moreover, in assay [3], the viability increase was -2.05%. The viability was 95.2% in assay [4] and 92.6% in assay [5]. In assay [6], the inhibition was 0.07%. In assay [7], the RAM network inhibition was 2.5%.
In the case of `COc1cc(N)ccc1Cc1ccc(N)cc1OC`, the figures for the growth inhibition in assay [1] and in assay [2] were -5.34% and -2.19%, respectively. Also, the viability increase in assay [3] was -4.54%. In addition, the viability in assay [4] is 85.9%; in assay [5] it was 90.8%. Further, the inhibition in assay [6] is -0.06%. The RAM network inhibition in assay [7] is 6.85%.
With `Cc1ccc(-c2nn(CC(=O)O)c(=O)c3ccccc23)cc1`, the growth inhibition is -19.3% in assay [1] and -13.9% in assay [2]. The viability increase in assay [3] was 1.3%. Also, the figures for the viability in assay [4] and in assay [5] were 104% and 96.2%, respectively. In assay [6], the inhibition was 2.12%. Also, in assay [7], the RAM network inhibition is 1.1%.
As for `CCOC(=O)CSc1nnc(Cc2cc(=O)[nH]c(=O)[nH]2)n1-c1ccc(Cl)cc1`, the results for the growth inhibition in assay [1] and in assay [2] were -16.1% and -1.39%, respectively. Besides, the viability increase in assay [3] is 1.33%. For the same compound, the viability is 101% in assay [4] and 100% in assay [5]. Moreover, the inhibition in assay [6] was 2.48%. Besides, the RAM network inhibition in assay [7] is 4.03%.
Turning to `CC1CCc2nn(CC(=O)NCc3ccco3)cc2C1` (stereo unspecified), the growth inhibition in assay [1] was 8.89%; in assay [2], 2.02%. Further, the viability increase in assay [3] is -3.13%. The viability in assay [4] was 92.7%; in assay [5], 88.2%. Further, the inhibition in assay [6] is 2.08%. Moreover, the RAM network inhibition in assay [7] was 5.3%.
Take `CCOc1ccc(C(C)NC(=O)CCC(=O)O)cc1` (stereo unspecified): the growth inhibition was -4.12% in assay [1] and -1.54% in assay [2]. Also, the viability increase in assay [3] was -1.24%. The viability in assay [4] was 93.4%; in assay [5] it was 89%. The inhibition in assay [6] was 1.27%. In addition, in assay [7], the RAM network inhibition was 0.68%.
`O=C(Cn1cnc2c(nnn2-c2ccccc2)c1=O)N1CCC(Cc2ccccc2)CC1`: the growth inhibition in assay [1] is 7.29%; in assay [2], 9.16%. Further, the viability increase in assay [3] was -1.56%. The figures for the viability in assay [4] and in assay [5] were 91.4% and 85.3%, respectively. In addition, the inhibition in assay [6] was 2.19%. Also, the RAM network inhibition in assay [7] is 7.33%.
